Assay results reported in ChEMBL document CHEMBL4265988, “Molecular tools that block maturation of the nuclear lamin A and decelerate cancer cell migration” (Bioorg Med Chem, 2018).
Activity calls are given as the source filed them. The rule behind the calls is not given here.

Key:
[1] = biological target: T1, CAAX prenyl protease 1 homolog (Homo sapiens) (UniProt O75844); assay: Inhibition of ZMPSTE24 in human U2OS cells assessed as increase in intracellular accumulation of prelamin A at 10 uM after 24 hrs by Western blot analysis relative to control; assay type: cell-based
T1 sequence (whole entry): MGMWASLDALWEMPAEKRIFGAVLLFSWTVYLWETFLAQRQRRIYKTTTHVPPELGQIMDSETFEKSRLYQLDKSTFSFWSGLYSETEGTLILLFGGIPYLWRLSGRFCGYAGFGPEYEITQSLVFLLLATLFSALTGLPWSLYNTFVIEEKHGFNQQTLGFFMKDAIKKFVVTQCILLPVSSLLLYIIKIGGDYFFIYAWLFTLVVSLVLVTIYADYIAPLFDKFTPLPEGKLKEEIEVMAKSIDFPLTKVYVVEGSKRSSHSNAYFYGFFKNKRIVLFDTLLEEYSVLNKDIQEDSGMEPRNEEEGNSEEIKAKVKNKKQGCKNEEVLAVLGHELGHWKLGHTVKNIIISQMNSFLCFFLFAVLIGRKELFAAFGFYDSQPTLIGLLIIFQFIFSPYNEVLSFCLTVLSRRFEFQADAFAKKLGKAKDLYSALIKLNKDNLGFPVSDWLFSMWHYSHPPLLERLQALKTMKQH
Outline: (§1)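 Cells treated 24 h with 10 μM compound, lysates analysed by Western blot with prelamin A-specific antibody; prelamin A band normalised to tubulin and expressed relative to untreated control (set to 1); lopinavir run in parallel as reference.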

[2] = biological target: T1, CAAX prenyl protease 1 homolog (Homo sapiens); assay: Inhibition of ZMPSTE24 in human SW1990 cells assessed as increase in intracellular accumulation of prenylated prelamin A at 10 uM after 24 hrs by Western blot analysis relative to control; assay type: cell-based; outline: as §1
HPAF-II [3] = assay: Downregulation of MCM6 protein expression in human HPAF2 cells at 10 uM after 48 hrs by Western blot method; assay type: ADME, cell-based
[4] = biological target: T1, CAAX prenyl protease 1 homolog (Homo sapiens); assay: Inhibition of ZMPSTE24 in human KP4 cells assessed as increase in intracellular accumulation of prenylated prelamin A at 10 uM after 24 hrs by Western blot analysis relative to control; assay type: cell-based; outline: as §1
KP-4 [5] = assay: Antimigratory activity against human KP4 cells at 10 uM after 10 days by crystal violet staining-based assay; assay type: functional, cell-based
Outline: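 Transmigration assay in KP-4 cells; test agents at single 10 μM, with lopinavir and 0.15% DMSO (vehicle) in buffer as controls.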

[6] = biological target: T1, CAAX prenyl protease 1 homolog (Homo sapiens); assay: Inhibition of ZMPSTE24 in human HPAF2 cells assessed as increase in intracellular accumulation of prenylated prelamin A at 10 uM after 24 hrs by Western blot analysis relative to control; assay type: cell-based; outline: as §1
KP-4 [7] = assay: Antiproliferative activity against human KP4 cells at 10 uM after 7 days by crystal violet staining-based assay; assay type: cell-based; conditions: kp-4, 168 h
Outline: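 Proliferation assay in KP-4 cells, single concentration 10 μM.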

KP-4 [8] = assay: Downregulation of MCM6 protein expression in human KP4 cells at 10 uM after 48 hrs by Western blot method; assay type: ADME, cell-based; conditions: kp-4, 48 h
[9] = biological target: T1, CAAX prenyl protease 1 homolog (Homo sapiens); assay: Inhibition of ZMPSTE24 in human HCT116 cells assessed as increase in intracellular accumulation of prenylated prelamin A at 10 uM after 24 hrs by Western blot analysis relative to control; assay type: cell-based; outline: as §1
HPAF-II [10] = assay: Induction of p21 accumulation in human HPAF2 cells at 10 uM after 48 hrs by Western blot method; assay type: cell-based
KP-4 [11] = assay: Induction of p21 accumulation in human KP4 cells at 10 uM after 48 hrs by Western blot method; assay type: cell-based; conditions: kp-4, 48 h

fold change (FC) [1]	SMILES	also measured
3	Cc1cccc(C)c1OCC(=O)N[C@@H](Cc1ccccc1)[C@@H](O)C[C@H](Cc1ccccc1)NC(=O)[C@@H](NC(=O)c1ccnc(Cl)c1)C(C)C	
	COC(=O)[C@H](C)NC(=O)C(Cc1ccccc1)CP(=O)(O)[C@H](Cc1ccccc1)NC(=O)OCc1ccccc1 (some centres not stated)	fold change (FC) [2]: 7.4; Activity (HPAF-II [3]): Non-Toxic; fold change (FC) [4]: 3.6; Activity (KP-4 [5]): Active; fold change (FC) [6]: 2.2; Activity (KP-4 [7]): Non-Toxic; Activity (KP-4 [8]): Non-Toxic; fold change (FC) [9]: 2.2; Activity (HPAF-II [10]): Non-Toxic; Activity (KP-4 [11]): Non-Toxic
2.7	COc1cc(Cl)cc(C(=O)N[C@H](C(=O)N[C@@H](Cc2ccccc2)C[C@H](O)[C@H](Cc2ccccc2)NC(=O)COc2c(C)cccc2C)C(C)C)c1	
2.8	Cc1cccc(C)c1OCC(=O)N[C@@H](Cc1ccccc1)[C@@H](O)C[C@H](Cc1ccccc1)NC(=O)[C@@H](NC(=O)Cc1ccc(Cl)cc1)C(C)C	
2.5	Cc1cccc(C)c1OCC(=O)N[C@@H](Cc1ccccc1)[C@@H](O)C[C@H](Cc1ccccc1)NC(=O)[C@@H](NC(=O)c1ccc([N+](=O)[O-])o1)C(C)C	
2	Cc1cccc(C)c1OCC(=O)N[C@@H](Cc1ccccc1)[C@@H](O)C[C@H](Cc1ccccc1)NC(=O)[C@@H](NC(=O)C1CCCCN1)C(C)C (some centres not stated)	
3	Cc1cccc(C)c1OCC(=O)N[C@@H](Cc1ccccc1)[C@@H](O)C[C@H](Cc1ccccc1)NC(=O)[C@@H](NC(=O)CC1CC1)C(C)C	
2.7	Cc1cc(OC(F)(F)F)cc(C(=O)N[C@H](C(=O)N[C@@H](Cc2ccccc2)C[C@H](O)[C@H](Cc2ccccc2)NC(=O)COc2c(C)cccc2C)C(C)C)c1	
1.2 to 2.1	Cc1cccc(C)c1OCC(=O)N[C@@H](Cc1ccccc1)[C@@H](O)C[C@H](Cc1ccccc1)NC(=O)[C@H](C(C)C)N1CCCNC1=O	fold change (FC) [2]: 4.9; fold change (FC) [4]: 2.5; Activity (KP-4 [5]): inactive; fold change (FC) [6]: 2; fold change (FC) [9]: 1.4
1.7	Cc1cccc(C)c1OCC(=O)N[C@@H](Cc1ccccc1)[C@@H](O)C[C@H](Cc1ccccc1)NC(=O)[C@@H](NC(=O)Cc1cccnc1)C(C)C	
1.5	Cc1cccc(C)c1OCC(=O)N[C@@H](Cc1ccccc1)[C@@H](O)C[C@H](Cc1ccccc1)NC(=O)[C@@H](NC(=O)c1ccc2[nH]nnc2c1)C(C)C	
	C[C@H](NC(=O)C(Cc1ccccc1)CP(=O)(O)[C@H](Cc1ccccc1)NC(=O)OCc1ccccc1)C(=O)O (some centres not stated)	inhibition [1]: inactive
2.1	Cc1cccc(C)c1OCC(=O)N[C@@H](Cc1ccccc1)[C@@H](O)C[C@H](Cc1ccccc1)NC(=O)[C@@H](NC(=O)c1cc(C(F)(F)F)cc(C(F)(F)F)c1)C(C)C	
2.1	Cc1cccc(C)c1OCC(=O)N[C@@H](Cc1ccccc1)[C@@H](O)C[C@H](Cc1ccccc1)NC(=O)[C@@H](NC(=O)c1ccc(Br)cn1)C(C)C	
2.4	Cc1cccc(C)c1OCC(=O)N[C@@H](Cc1ccccc1)[C@@H](O)C[C@H](Cc1ccccc1)NC(=O)[C@@H](NC(=O)c1cc(Cl)cc(C(F)(F)F)c1)C(C)C	
1.4	COc1cc(C(=O)N[C@H](C(=O)N[C@@H](Cc2ccccc2)C[C@H](O)[C@H](Cc2ccccc2)NC(=O)COc2c(C)cccc2C)C(C)C)cc(C(F)(F)F)c1	
3.2	Cc1cccc(C)c1OCC(=O)N[C@@H](Cc1ccccc1)[C@@H](O)C[C@H](Cc1ccccc1)NC(=O)[C@@H](NC(=O)C1CCC(=O)N1)C(C)C (some centres not stated)	
3.4	Cc1cc(C)cc(C(=O)N[C@H](C(=O)N[C@@H](Cc2ccccc2)C[C@H](O)[C@H](Cc2ccccc2)NC(=O)COc2c(C)cccc2C)C(C)C)c1	
